How the values were obtained:
HCT-15 = assay: Cytotoxicity against human HCT15 cells at 10^-4 M after 48 hrs by SRB assay; type: functional; settings: HCT-15, 48 h, read-out: GI
In short: (§1)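 Run by NCI on its 60-line human tumor cell panel, after a three-cell-line prescreen. Cells were exposed to drug for 48 h over a 5-log range: 100, 10, 1, 0.1 and 0.01 micromolar. Growth was estimated by sulforhodamine B (SRB) protein staining. Percent growth inhibition (I%) was recorded at each concentration relative to untreated control cells.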

OVCAR-8 = assay: Cytotoxicity against human OVCAR8 cells at 10^-4 M after 48 hrs by SRB assay; type: functional; settings: OVCAR-8, 48 h, read-out: GI
In short: (§2)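 Second-stage screen in the 60-cell-line human tumor panel at NCI, over a 5-log range (100, 10, 1, 0.1, 0.01 micromolar). Cells were exposed to drug for 48 h and growth was estimated with a sulforhodamine B protein stain. The value is percent growth inhibition at each concentration.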

[1] = Cytotoxicity against human EKVX cells at 10^-4 M after 48 hrs by SRB assay; type: functional; settings: read-out: GI; in short: as §1
A549 = assay: Cytotoxicity against human A549 cells at 10^-4 M after 48 hrs by SRB assay; type: functional; settings: A549, 48 h, read-out: GI; in short: as §1
SK-OV-3 = assay: Cytotoxicity against human SKOV3 cells at 10^-4 M after 48 hrs by SRB assay; type: functional; settings: SK-OV-3, 48 h, read-out: GI; in short: as §2
COLO 205 = assay: Cytotoxicity against human COLO205 cells at 10^-4 M after 48 hrs by SRB assay; type: functional; settings: COLO 205, 48 h, read-out: GI; in short: as §1
[2] = Cytotoxicity against human UO31 cells at 10^-4 M after 48 hrs by SRB assay; type: functional; settings: UO-31, 48 h, read-out: GI; in short: as §2
BT-549 = assay: Cytotoxicity against human BT549 cells at 10^-4 M after 48 hrs by SRB assay; type: functional; settings: BT-549, 48 h, read-out: GI; in short: as §1
MCF7 [3] = assay: Cytotoxicity against human MCF7 cells assessed as cell growth at 10^-4 M after 48 hrs by alamar blue assay relative to untreated control; type: functional; settings: MCF7, 48 h, read-out: Activity
In short: (§3)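 Three-cell-line prescreen. Each line was inoculated and preincubated on a microtiter plate, then the agent was added at a single concentration (10^-4 or 10^-5 M) and incubated 48 h. Endpoint was measured with alamar blue, and growth is reported as a percentage of untreated control cells.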

NCI/ADR-RES = assay: Cytotoxicity against human NCI/ADR-RES cells at 10^-4 M after 48 hrs by SRB assay; type: functional; settings: read-out: GI
In short: (§4)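 Run in the NCI 60-cell-line screen after a three-line prescreen. Cells got a 48 h drug exposure; viability/growth was estimated with the sulforhodamine B protein assay. Growth inhibition (I%) was recorded at 100, 10, 1, 0.1 and 0.01 micromolar. Percent growth is relative to untreated control cells, and negative values indicate cell kill.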

SNB-75 = assay: Cytotoxicity against human SNB75 cells at 10^-4 M after 48 hrs by SRB assay; type: functional; settings: SNB-75, 48 h, read-out: GI; in short: as §2
IGROV-1 = assay: Cytotoxicity against human IGROV1 cells at 10^-4 M after 48 hrs by SRB assay; type: functional; settings: IGROV-1, 48 h, read-out: GI; in short: as §1
NCI-H322M = assay: Cytotoxicity against human NCI-H322M cells at 10^-4 M after 48 hrs by SRB assay; type: functional; settings: read-out: GI; in short: as §4
DU-145 = assay: Cytotoxicity against human DU145 cells at 10^-4 M after 48 hrs by SRB assay; type: functional; settings: DU-145, 48 h, read-out: GI; in short: as §1
HCT-116 = assay: Cytotoxicity against human HCT116 cells at 10^-4 M after 48 hrs by SRB assay; type: functional; settings: HCT-116, 48 h, read-out: GI; in short: as §1
SF-268 = assay: Cytotoxicity against human SF268 cells at 10^-4 M after 48 hrs by SRB assay; type: functional; settings: SF-268, 48 h, read-out: GI; in short: as §2
SK-MEL-28 = assay: Cytotoxicity against human SK-MEL-28 cells at 10^-4 M after 48 hrs by SRB assay; type: functional; settings: SK-MEL-28, 48 h, read-out: GI; in short: as §2
RPMI-8226 = assay: Cytotoxicity against human RPMI8226 cells at 10^-4 M after 48 hrs by SRB assay; type: functional; settings: RPMI-8226, 48 h, read-out: GI; in short: as §2
M14 = assay: Cytotoxicity against human M14 cells at 10^-4 M after 48 hrs by SRB assay; type: functional; settings: M14, 48 h, read-out: GI; in short: as §4
UACC-62 = assay: Cytotoxicity against human UACC62 cells at 10^-4 M after 48 hrs by SRB assay; type: functional; settings: UACC-62, 48 h, read-out: GI; in short: as §2
NCI-H23 = assay: Cytotoxicity against human NCI-H23 cells at 10^-4 M after 48 hrs by SRB assay; type: functional; settings: NCI-H23, 48 h, read-out: GI; in short: as §4
A498 = assay: Cytotoxicity against human A498 cells at 10^-4 M after 48 hrs by SRB assay; type: functional; settings: A498, 48 h, read-out: GI; in short: as §1
NCI-H460 = assay: Cytotoxicity against human NCI-H460 cells assessed as cell growth at 10^-4 M after 48 hrs by alamar blue assay relative to untreated control; type: functional; settings: NCI-H460, 48 h, read-out: Activity; in short: as §3
SK-MEL-5 = assay: Cytotoxicity against human SK-MEL-5 cells at 10^-4 M after 48 hrs by SRB assay; type: functional; settings: SK-MEL-5, 48 h, read-out: GI; in short: as §2
[4] = Cytotoxicity against human UACC257 cells at 10^-4 M after 48 hrs by SRB assay; type: functional; settings: UACC-257, 48 h, read-out: GI; in short: as §2
U-251 = assay: Cytotoxicity against human U251 cells at 10^-4 M after 48 hrs by SRB assay; type: functional; settings: U-251, 48 h, read-out: GI; in short: as §2
K562 = assay: Cytotoxicity against human K562 cells at 10^-4 M after 48 hrs by SRB assay; type: functional; settings: K562, 48 h, read-out: GI; in short: as §4
MDA-MB-231 = assay: Cytotoxicity against human MDA-MB-231 cells at 10^-4 M after 48 hrs by SRB assay; type: functional; settings: MDA-MB-231, 48 h, read-out: GI; in short: as §4
Malme-3M = assay: Cytotoxicity against human MALME-3M cells at 10^-4 M after 48 hrs by SRB assay; type: functional; settings: read-out: GI; in short: as §4
MDA-MB-435 = assay: Cytotoxicity against human MDA-MB-435 cells at 10^-4 M after 48 hrs by SRB assay; type: functional; settings: MDA-MB-435, 48 h, read-out: GI; in short: as §4
SW-620 = assay: Cytotoxicity against human SW620 cells at 10^-4 M after 48 hrs by SRB assay; type: functional; settings: SW-620, 48 h, read-out: GI; in short: as §2
MCF7 [5] = assay: Cytotoxicity against human MCF7 cells at 10^-4 M after 48 hrs by SRB assay; type: functional; settings: MCF7, 48 h, read-out: GI; in short: as §4
PC-3 = assay: Cytotoxicity against human PC3 cells at 10^-4 M after 48 hrs by SRB assay; type: functional; settings: PC-3, 48 h, read-out: GI; in short: as §2
Thymidylate synthase = Thymidylate synthase (Homo sapiens, UniProt P04818); assay: Competitive inhibition of human thymidylate synthase by spectrophotometry
Thymidylate synthase, sequence (P04818 whole entry): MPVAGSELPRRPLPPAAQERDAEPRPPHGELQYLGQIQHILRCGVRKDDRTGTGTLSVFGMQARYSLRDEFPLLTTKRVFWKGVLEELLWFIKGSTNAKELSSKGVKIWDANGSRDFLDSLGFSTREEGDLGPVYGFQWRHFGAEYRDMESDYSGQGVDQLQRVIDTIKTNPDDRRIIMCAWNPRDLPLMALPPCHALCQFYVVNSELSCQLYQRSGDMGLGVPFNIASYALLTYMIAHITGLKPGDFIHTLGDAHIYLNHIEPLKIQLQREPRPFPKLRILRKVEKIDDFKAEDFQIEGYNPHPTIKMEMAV

| SMILES | inhibition of growth at 100 µM (HCT-15) [%] | inhibition of growth at 100 µM (OVCAR-8) [%] | inhibition of growth at 100 µM [1] [%] | inhibition of growth at 100 µM (A549) [%] | inhibition of growth at 100 µM (SK-OV-3) [%] | inhibition of growth at 100 µM (COLO 205) [%] | inhibition of growth at 100 µM [2] [%] | inhibition of growth at 100 µM (BT-549) [%] | growth at 100 µM (MCF7 [3]) [%] | inhibition of growth at 100 µM (NCI/ADR-RES) [%] | inhibition of growth at 100 µM (SNB-75) [%] | inhibition of growth at 100 µM (IGROV-1) [%] | inhibition of growth at 100 µM (NCI-H322M) [%] | inhibition of growth at 100 µM (DU-145) [%] | inhibition of growth at 100 µM (HCT-116) [%] | inhibition of growth at 100 µM (SF-268) [%] | inhibition of growth at 100 µM (SK-MEL-28) [%] | inhibition of growth at 100 µM (RPMI-8226) [%] | inhibition of growth at 100 µM (M14) [%] | inhibition of growth at 100 µM (UACC-62) [%] | further results |
| --- | --- | --- | --- | --- | --- | --- | --- | --- | --- | --- | --- | --- | --- | --- | --- | --- | --- | --- | --- | --- | --- |
| C#CCN(Cc1nc2cc(C(F)(F)F)ccc2nc1-c1ccccc1)c1ccc(OC(F)(F)F)cc1 | 47 | 57 | 89 | 60 | < 40 | 73 | 70 | 86 | 17 | < 40 | < 40 | 81 | 79 | 75 | 99 | 63 | < 40 | 88 | 76 | 64 | inhibition of growth at 100 µM (NCI-H23): 60%; inhibition of growth at 100 µM (A498): 87%; growth at 100 µM (NCI-H460): 7%; inhibition of growth at 100 µM (SK-MEL-5): 86%; inhibition of growth at 100 µM [4]: 44%; inhibition of growth at 100 µM (U-251): 70%; inhibition of growth at 100 µM (K562): 78%; inhibition of growth at 100 µM (MDA-MB-231): 81%; inhibition of growth at 100 µM (Malme-3M): < 40%; inhibition of growth at 100 µM (MDA-MB-435): 86%; inhibition of growth at 100 µM (SW-620): 75%; inhibition of growth at 100 µM (MCF7 [5]): 79%; inhibition of growth at 100 µM (PC-3): 77% |
| C#CCN(Cc1nc2cc(C(F)(F)F)ccc2nc1-c1ccccc1)c1ccc(F)cc1 | 97 | 96 | 120 | 123 | 93 | 126 | 83 | 77 | 41 | 108 | 54 | 86 | 123 | 82 | 94 | 82 | 71 | 117 | 71 | 96 | inhibition of growth at 100 µM (NCI-H23): 31%; inhibition of growth at 100 µM (A498): 104%; growth at 100 µM (NCI-H460): 6%; Ki (Thymidylate synthase): 2380 nM; inhibition of growth at 100 µM (SK-MEL-5): 180%; inhibition of growth at 100 µM [4]: 119%; inhibition of growth at 100 µM (U-251): 85%; inhibition of growth at 100 µM (K562): 89%; inhibition of growth at 100 µM (MDA-MB-231): 129%; inhibition of growth at 100 µM (Malme-3M): 129%; inhibition of growth at 100 µM (MDA-MB-435): 87%; inhibition of growth at 100 µM (SW-620): 93%; inhibition of growth at 100 µM (MCF7 [5]): 89%; inhibition of growth at 100 µM (PC-3): 92% |

From ChEMBL document CHEMBL3120154, “2-[N-Alkyl(R-phenyl)-aminomethyl]-3-phenyl-7-trifluoromethylquinoxalines as anticancer agents inhibitors of folate enzymes” (Eur J Med Chem, 2014)
